Results from different studies.
Lines come from different studies, so protocols differ.
ADRB2: Beta-2 adrenergic receptor (ADRB2, Homo sapiens, UniProt P07550)

CCOc1ccccc1OCCN[C@H](C)Cc1ccc(OC)c(S(N)(=O)=O)c1  IC50 (ADRB2; ligand displacement, radioligand): 2.2 µM
COc1ccc(OC)c(C(O)C(C)N)c1 (stereo not drawn)  IC50 (ADRB2; ligand displacement, radioligand; cell membranes): 12.3 µM
C[C@H](N)Cn1ncc2ccc3c(c21)CCCO3  EC50 (ADRB2; cAMP, agonist): > 100 µM
CC(Cc1ccc2c(c1)OCO2)NCC(O)c1ccc(O)c(O)c1 (stereo not drawn)  EC50 (ADRB2; β-arrestin recruitment, agonist): 0.00631 µM
CN1CCC(=C2c3ccccc3CCc3sccc32)CC1  IC50 (ADRB2; ligand displacement, radioligand): 5.8 µM
NCC(O)c1ccc(O)c(O)c1F (stereo not drawn)  Ki (Beta-2 adrenergic receptor (ADRB2, Homo sapiens, UniProt P07550, N293A); ligand displacement, radioligand; cell membranes): 319 µM
CC(N)Cc1c[nH]c2ccc(OCc3cccs3)cc12 (stereo not drawn)  IC50 (ADRB2; ligand displacement, radioligand; cell membranes): 9.42 µM
NCC(O)c1cc(O)c(O)cc1F (stereo not drawn)  Ki (Beta-2 adrenergic receptor (ADRB2, Homo sapiens, UniProt P07550, N293Q); ligand displacement, radioligand; cell membranes): 3330 µM
CCC1(COCc2ccccc2F)CCC(C)(C)O1 (stereo not drawn)  EC50 (ADRB2; calcium signal, agonist, fluorescence): 17 µM
